# Shown is part of a subset that was picked to be rich in hits.
# CHOP inhibitor: inhibitors of CHOP promoter induction, primary screen, cell-based, unfolded protein response, luciferase reporter; CHO-K1 CHOP-promoter luciferase, tunicamycin-induced, 15-18 h; inhibition, % at 10 µM; hit rate 3.8% among 220,000; AID 2732, 2010;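 active = compounds that reduced the stress-induced luciferase reporter signal by more than about 70% of percent inhibition, limit read from the data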;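 also: 0% = tunicamycin plus vehicle and 100% = wells without tunicamycin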
# 697 NFkB inh: inhibitors of PMA/ionomycin-induced NF-kB reporter, 697 cells, primary screen, B-cell NF-kB inhibitor project, cell-based, luminescence, uHTS; 697 B-cell NF-kB luciferase reporter, 16 h; inhibition, % at 4 µM; hit rate 0.33% among 330,000; in the data active = inhibition above about 35%
# UPR XBP1 act: activators of adaptive XBP1 UPR arm, primary screen, cell-based, CHO-XBP1 luciferase reporter, luminescence, uHTS | hit rate 0.33% among 330,000 | IRE1-XBP1 UPR activation; percent of tunicamycin response, DMSO as zero | activation, % at 20 µM | AID 463104, 2010;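 active = versus positive control, 20 µM dose yields 30% or more activation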;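 also: 100% = tunicamycin at 10 µg/mL and 0% = DMSO only wells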
#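 Material – CHO cell line with stable XBP1 luciferase reporter · Buffer or medium – F12 plus 10% FBS · Compound – single point, 20 µM final compound, 1% DMSO · Schedule – 16-18 h cell attachment at 37 °C, then 6 h compound exposure · Signal – Steady-Glo luminescence read · Benchmarks – high control tunicamycin 10 µg/mL final, low control DMSO vehicle only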
# Jurkat NFkB inh: inhibitors of induced NF-kB luciferase reporter, primary screen, TCR NF-kB activation inhibitor project, cell-based, luminescence, uHTS; Jurkat, PMA/ionomycin-induced NF-kB luciferase reporter; inhibition, % at 4 µM; hit rate 0.53% among 330,000; AID 435003, 2010; in the data active = inhibition above about 50%
# UPR CHOP act: activators of apoptotic CHOP UPR arm, primary screen, cell-based, CHO-CHOP luciferase reporter, luminescence, uHTS; hit rate 0.34% among 330,000; activation, % at 10 µM; UPR activation; percent of tunicamycin response over DMSO baseline;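 active = at 10 µM dose, activation of 40% or more, normalized to positive control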;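 also: 100% = tunicamycin at 10 µg/mL and 0% = DMSO alone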
#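 Test system: CHO-CHOP cells, stable luciferase reporter of PERK-eIF2a-CHOP signalling | Quantity: 500 CHO-CHOP cells per well | Buffer or medium: F12 plus 10% serum | Compound dosing: 10 µM single point, 0.5% DMSO | Schedule: 6 h compound treatment, 37 °C | Signal: Luciferase luminescence | Control set: Tunicamycin high control, DMSO low control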
# * marks the source's active call; other numbers are inactive results; · = no result shown.
SMILES,CHOP inhibitor,697 NFkB inh,UPR XBP1 act,Jurkat NFkB inh,UPR CHOP act
COc1ccc(C(=O)OC(C)C(=O)NC2CCCCC2C)cc1S(=O)(=O)N1CCOCC1 (centres undefined),·,2,-3,4,-3
COC(=O)C(Cc1ccccc1)NC(=O)c1cc(S(=O)(=O)N(C)C)ccc1Cl (centres undefined),8,20,-1,11,-1
OCCN(Cc1ccccc1)CC(O)COc1ccc(-c2ccccc2)cc1 (centres undefined),76*,-1,2,-1,9
O=C(CS(=O)(=O)Cc1ccccc1)NCc1ccco1,10,-33,1,-2,-3
CCOC(=O)C(=Cc1ccc(Br)cc1)C(=O)OCC,105*,·,·,·,·
C#CCOCCOCCOCCNc1nc(N2CCN(C(=O)CCCCCCCCCCNC(=O)[C@H](CCCCN)n3cc(C)nn3)CC2)nc(N2CCN(C(=O)CCCCCCCCCCNC(=O)[C@H](CCCN=C(N)N)n3cc(C[C@@H](C)CC)nn3)CC2)n1,·,-6,8,-7,-1
CC(C)Oc1ccc(C(=O)Nc2ccc(Cl)c(S(=O)(=O)Nc3ccc(Cl)cc3)c2)cc1,71*,-41,-1,2,2
Cc1ccccc1CNC(=O)C1CCN(c2nnc(N3CCCC3=O)s2)CC1,·,7,-2,6,0
CCCCCn1c(SCCc2ccccc2)nc2c1c(=O)[nH]c(=O)n2C,93*,-18,-1,0,1
Cc1cc(CC(C)C)n(-c2nc3ccccc3c(=O)n2OCC(=O)N(C)C)n1,-7,-14,0,-4,10
COc1ccc(N2CC(C(=O)Nc3nc4ccc(OC)cc4s3)CC2=O)cc1 (centres undefined),·,-3,-7,-13,-1
Cc1ccccc1OCc1nnc(SCC(=O)Nc2ccc3nc(SCC(=O)NC(C)(C)C)sc3c2)n1C,73*,-19,-8,0,-3
Cc1ccc(NC(=O)c2cc(N(C)C)ccc2[P+](=O)O)cc1,91*,-12,1,-18,2
Cc1ccc(-n2nc3c(=O)n(CC(=O)NCCc4cccs4)nc(C)c3c2C)cc1,·,8,4,15,2
CCc1ccc2c(c1)C(c1ccc([N+](=O)[O-])cc1)=NNC(c1ccc(F)cc1)=N2,86*,-33,4,-9,5
CC1(C)N=C(SCC(=O)Nc2ccc(Cl)cc2)C(c2ccc(Cl)cc2)=N1,72*,-20,1,-3,-1
O=C(c1cc(-c2ccccc2Cl)on1)N1CCCC1,·,-143,-8,-117,-2
Oc1cccc(/C=N/Nc2cc(N3CCCC3)nc(N3CCCC3)n2)c1,79*,-22,-1,11,6
CSc1nnc(SCC(=O)Nc2ccc3[nH]c(=O)[nH]c3c2)s1,·,-2,0,5,-2
O=C(CSCc1ccccc1)N1CCN(c2cccc(C(F)(F)F)c2)CC1,85*,0,-7,2,1
COc1ccc(S(=O)(=O)Nc2ccc3c(c2)C(=O)N([C@H](C)CO)C[C@H](C)[C@@H](CN(C)S(C)(=O)=O)O3)cc1,·,9,-3,-7,0
O=C(NCCc1ccccc1)c1cc([N+](=O)[O-])ccc1N1CCOCC1,·,10,-2,8,-1
COn1c(SC2CCCCC2)nc2ccccc2c1=O,83*,0,1,4,2
CCCCn1c(N)c(N(CC(C)C)C(=O)CSc2nnc(-c3ccc(Cl)cc3)o2)c(=O)[nH]c1=O,·,1,1,11,-2
NC(=O)CC(NC(=O)Cc1cccc2ccccc12)c1ccc(NCCc2ccccc2F)c([N+](=O)[O-])c1 (centres undefined),91*,15,-1,12,-1
SMILES,CHOP inhibitor,697 NFkB inh,UPR XBP1 act,Jurkat NFkB inh,UPR CHOP act
Cc1ccc(NC(=O)CSc2nnc(CNC(=O)C34CC5CC(CC(C5)C3)C4)n2-c2ccc(F)cc2)cc1,79*,6,-2,20,2
COc1ccccc1-c1coc2c(CN3CCCC(C)C3)c(O)ccc2c1=O (centres undefined),·,15,0,-6,0
Cc1ccc(S(=O)(=O)Cc2ccc(C(=O)N3CCN(c4cc(C)ccc4C)CC3)o2)cc1,95*,·,·,·,·
Cn1nnnc1N=N/C(=N/Nc1ccccc1)c1ccccc1,70*,-40,5,38,6
CCOC(=O)c1c2ccc(OCC(=O)NN)cc2n2ccccc12,33,10,-3,-1,-1
CC#CC(=O)NCC1(N(C)Cc2ccccc2)Cc2ccccc2C1,·,-52,-3,-16,-1
O=C(/C=C/Nc1ccc(F)cc1F)c1ccco1,16,-154,-7,-64,-2
Cc1cc(-n2c(SCC(=O)NCc3cccs3)nc3n[nH]c(C)c3c2=N)ccc1Cl,81*,-10,9,31,7
COc1cc([N+](=O)[O-])ccc1NC(=O)Nc1nc2c(s1)CCCC2,73*,-3,2,4,0
COc1cc2nc(C3CC3)n(NC(=O)c3ccc(Cl)cc3)c(=O)c2cc1OC,51,1,-2,6,-2
CC(=O)Oc1c(Cl)cc(Cl)cc1/C=C/c1ccc2ccccc2n1,17,-18,5,-3,3
O=C(C[C@H]1C/C=C\CC[C@@H](Cc2ccc(F)cc2)C(=O)O[C@@H](c2ccccc2)CNC1=O)N[C@@H](CO)Cc1ccccc1,·,10,1,-3,0
COc1ccc2c(c1)c1nc3ccccc3nc1n2CC(=O)OC(C)C,94*,0,22,5,10
Cc1ccc(S(=O)(=O)Nc2ccc(O)c3ncccc23)cc1,73*,-91,-1,13,-1
Cc1ccc(NC(=O)Nc2ccc(Cl)cc2)c(Br)c1,86*,-51,2,-25,9
CCOc1ccccc1/C=C/C(=O)NCC(=O)N1CCC(N(C)C2CCCCC2C)CC1 (centres undefined),·,-38,0,-13,1
COc1ccc(-c2ccc(-c3noc(-c4ccco4)n3)c(OC)n2)cc1,72*,-20,2,-47,0
Cc1ccc(Cn2nnc(C(=O)Nc3cccc(C)c3C)c2N)cc1,8,9,10,-10,1
COc1ccc(Nc2nc(N)nc(CSC(=S)N3CCCCC3C)n2)cc1 (centres undefined),2,-23,6,7,2
COc1ccc(/C=N/Nc2ccc(C(=O)O)cc2)c(OC)c1OC,·,-154,-1,-71,5
N#Cc1c(C(F)(F)F)cc(C2CC2)nc1N1CCCC1,83*,6,-2,-4,-2
CCN1C(=O)C(CC(=O)Nc2ccc(F)cc2)N(CCc2ccc(OC)cc2)C1=S (centres undefined),93*,11,-2,7,-1
CCOc1ccccc1NC1c2ccccc2C(=O)N1c1ccc(C)cn1 (centres undefined),51,-43,-1,-12,1
O=C(/C=C/c1ccccc1[N+](=O)[O-])NCCCN1CCCC1=O,·,-8,-2,-8,-1

# From PubChem
